Results on twelve compounds are retold here after paper PMC4532391 (Biochemistry, 2015).

No end group written: not given here.

Test [1] addresses T1, αMI-domain (Homo sapiens, UniProt P11215). Type of test: binding.
For test [2], the system named is macrophages isolated from αMβ2-deficient mice. Description: Transwell migration of thioglycolate-elicited peritoneal macrophages. It is filed as cell-based. The following applies: 90 min, LL-37 1 μg/mL, fMLP 100 nM. In a few lines: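 Thioglycolate-elicited peritoneal monocyte/macrophages from wild-type and αMβ2-deficient mice, purified by anti-F4/80-PE selection. Placed in Transwell inserts with chemoattractant below: LL-37 1 μg/mL or fMLP 100 nM. Allowed to migrate 90 min.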

Test [3] has as its target T1, αMI-domain. The settings on record: covalently coupled to the cellulose membrane; cited from earlier work.
The test system of test [4] is αMβ2-expressing HEK293 cells. Description: Transwell migration of αMβ2-expressing HEK293 cells. It is filed as cell-based. The settings on record: concentration-dependent, 16 h at 37 °C. In a few lines:
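Transwell, 5 μm pores: 3 × 10^5 αMβ2-HEK293 cells in the upper chamber, LL-37 (0.1–2 μg/mL) below, 16 h at 37 °C. Cells on the filter underside are fixed with paraformaldehyde, hematoxylin-stained and counted (mean cells/view ± standard error, ≥3 experiments). Blocking: 15 min pretreatment with 20 μg/mL anti-αM 44a, anti-β2 IB4 or non-inhibitory OKM1, LL-37 at 0.5 μg/mL. Medium-alone control.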

The next test relates to U937 monocytic cells. Description: Chemotaxis of U937 cells towards an agarose drop on coverslips. Type of test: cell-based, human. The settings on record: agarose gel with 15 μg/mL LL-37; 2 h at 37 °C. Put shortly: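 U937 cells on 22 × 22 mm coverslips. A 10 μL drop of 1% agarose in HBSS, with LL-37 at 15 μg/mL final, sits ~1.5 mm from one corner; a control agarose drop sits in the opposite corner; both polymerise 5 min. Coverslips are submerged in RPMI 1640/10% FBS. 5 × 10^4 cells are loaded centrally, then 2 h at 37 °C, 5% CO2. Migration photographed at 2 mm intervals (20× objective); blocking variant uses anti-αM mAb 44a.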

Another test has as its system αMβ2 on neutrophils. Description: Flow cytometry of the activation-dependent CBRM1/5 epitope on neutrophils. It is filed as cell-based, human. In a few lines:
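Human blood neutrophils, isolated sterilely, at 10^6 per 0.1 mL in HBSS/0.1% BSA. Exposed 5 min at 22 °C to LL-37 (0.5–10 μg/mL) or fMLP (200 nM). Then Alexa 488-conjugated activation-dependent mAb CBRM1/5, 30 min on ice. Epitope-positive cells counted by flow cytometry. Some samples pretreated with NIF (1 μg/mL) before LL-37 at 4 or 10 μg/mL.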

T1 sequence (P11215 139-331): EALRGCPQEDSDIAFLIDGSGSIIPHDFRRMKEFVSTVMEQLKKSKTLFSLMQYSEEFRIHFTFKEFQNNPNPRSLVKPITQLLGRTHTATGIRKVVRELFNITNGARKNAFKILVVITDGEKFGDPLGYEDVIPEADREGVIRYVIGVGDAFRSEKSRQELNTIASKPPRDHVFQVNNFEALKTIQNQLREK

In turn, `CC(C)C[C@H](NC(=O)[C@H](CC(C)C)NC(=O)[C@H](CCCNC(=N)N)NC(=O)[C@@H](N)CC(N)=O)C(=O)N[C@@H](CC(C)C)C(=O)N[C@H](C(=O)NCC(=O)O)[C@@H](C)O` [NRLLLTG] gave an IC50 on αMI-domain [1] of 110 ± 16 µM.

For the compound fMLP, in test [2], the “migration of macrophages from αMβ2-deficient mice” value is on record as “migrated”. Regarding YSMKKTTMKIIPFNRLTIG [P2], at αMI-domain [3], the “αMI-domain binding of the cellulose-coupled peptide” value is reported as “bound the αMI-domain”. Regarding “LLGDFFRKSKEKIGKEFKRIVQRIKDFLRNLVPRTES [LL-37]”, the “LL-37 concentrations at which migration occurred” value in test [4] fell in the range of 0.1 to 2 µg/mL. For the same compound, the “chemotactic response of U937 cells” value with U937 monocytic cells is “induced a chemotactic response”. Moreover, in test [2], the “migration of macrophages from αMβ2-deficient mice” value is on record as “did not induce migration”. The “number of cells expressing the activation epitope compared with fMLP” value in the test with αMβ2 on neutrophils (10 μg/mL LL-37 versus fMLP 200 nM) is “slightly higher”. Also, in the test with αMβ2 on neutrophils (LL-37 0.5–10 μg/mL, 5 min at 22 °C, mAb CBRM1/5-Alexa 488, FACS), the “expression of the CBRM1/5 activation epitope on neutrophils” value is recorded as “induced expression of the CBRM1/5 epitope in a concentration-dependent manner”. At αMI-domain [1], GRLPMPW [GRLPMPW] returned a half-inhibitory concentration (IC50) of 36 ± 7 µM.

TMKIIPFNRLTIG [P2-C]: on αMI-domain [1], it took 30 ± 2.5 µM to reach half-maximal inhibition (IC50). Same read-out and setting: as for LQLRFPRFV [LQLRFPRFV], the figure is 10.5 ± 1.6 µM. Still for that read-out and setting: then QVLRIRKRA [QVLRIRKRA], with 8.4 ± 0.5 µM; and ARLPIWF [ARLPIWF], with 17 ± 3 µM; and RKLRSLWRR [RKLRSLWRR], with 2.5 ± 0.2 µM. As for SSVKKYRPKYCGS [CCN1-H2], the “αMI-domain binding of the cellulose-coupled peptide” value at αMI-domain [3] was “bound the αMI-domain”. Take SVNKYRGTAGNA [SVNKYRGTAGNA]: inhibition against αMI-domain [1] was half-maximal at 93 ± 11 µM (IC50).
